In ChEMBL document CHEMBL4513216, “Probing the Open Global Health Chemical Diversity Library for Multistage-Active Starting Points for Next-Generation Antimalarials” (ACS Infect Dis, 2020) one finds cytotoxicity data, which are given here for 97 molecules.

The nature of the data set: Toxicity liver stage against HepG2, at 10uM. Type of data set: cell-based. More on the design: test concentration 10 uM, cell line HepG2-A16-CD81EGFP. To be noted: human, HepG2-A16-CD81EGFP cells; read-out: INHIBITION
Summed up:
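Uninfected HepG2-A16-CD81EGFP cells, 3 × 10^3 per well, 1536-well, plated on prespotted compound at 10 μM final, parasite-free screening media added to match infected plates; puromycin 10 μM positive, DMSO 0.5% negative; run in parallel with 48 h PbLuc assay at 37 °C, 5% CO2; viability by CellTiter-Glo luminescence, normalized to controls.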
On to `Cc1nccc(-c2cccc(NCc3nc(C(C)C)no3)c2)n1`, for which the cytotoxicity at 10 µM was found to be 5.75%.

`Cc1csc(CN2CC[C@H]3C(=O)N(c4cccnc4)CCO[C@H]3C2)n1`: the cytotoxicity at 10 µM was found to be 6.31%. Next, `COCCNC(=O)c1nc2c(s1)CCCN2Cc1ccccc1`: 12.6%; `O=C(c1nc2c(s1)CCCN2CC1CC1)N1CCOCC1`: 11.2%. Under `O=C(c1ccno1)N1CCC2(CC(=O)N(c3ccc4c(c3)OCO4)C2)C1` (configuration not stated) stands 9.82%; under `Cn1cccc1C(=O)N1CCC2(CCCN2S(C)(=O)=O)CC1`, 5.13%; under `CCS(=O)(=O)N1CCCC2(COCCN(c3nncs3)C2)C1` (configuration not stated), 7.77%. Under `CCn1cc(CN2CCN(CC(O)c3ccc(C)cc3C)CC2)c(C)n1` (configuration not stated) stands -0.664%; under `Cc1nc2ccc(C(=O)N3C[C@@H](O)[C@H](N4CCCC4)C3)cc2[nH]1`, -8.66%; under `NCc1cnn(-c2ccccc2C(=O)NCc2ccccc2Cl)c1`, -3.52%. Regarding `COCCC(=O)N1CCCC(c2nc(O)cc(-c3ccncc3)n2)C1` (configuration not stated), the cytotoxicity at 10 µM was -24.9%.

For `Cc1ncsc1-c1nnc(C2CCN(Cc3ccccc3)CC2)o1`, the cytotoxicity at 10 µM is -6.39%.

Take `c1cnc(-c2cnc(N3CCSCC3)nc2C2CCCO2)cn1` (configuration not stated): the cytotoxicity at 10 µM was 4.4%. Under `Cc1cccc(-n2cnc(Cl)c2CO)c1` stands -11.8%; under `CC1(C)COCCN1C(=O)c1ccc(Cn2cncn2)cc1`, -5.85%. Regarding `CS(=O)(=O)N1CCC(C(=O)Nc2nnc(C(F)(F)F)[nH]2)CC1`, the cytotoxicity at 10 µM is 9.52%. Next, `CCOC(C)C(=O)Nc1cc(S(=O)(=O)NC2CC2)ccc1F` (configuration not stated): -7.51%. Under `CC(=O)N1CCC(Oc2ccc(C#N)cc2)CC1` stands -83.4%; under `O=C(O)CCc1ccc(S(=O)(=O)Nc2cnn(CC(F)(F)F)c2)cc1`, -7.52%; under `CCN(C(=O)Cc1ccc(NCc2nccn2C)cc1)c1ccccc1`, -2.09%. Next, `CC(=O)NC1CCN(C(=O)Nc2cccc(SC(F)F)c2)CC1`: -0.598%; `Cc1cccc(C(=O)N(CC(=O)O)CC(C)C)c1`: -14.3%; `CN(CCOCC1CC1)C(=O)Nc1ccc([S+](C)[O-])cc1` (configuration not stated): 19.4%.

As for `CC(Oc1cc(Cl)cc(Cl)c1)C(=O)NCCOCC(N)=O` (configuration not stated), the cytotoxicity at 10 µM is -5.82%. Under `COc1cc(CNC(=O)c2csc(Br)c2)ccn1` stands -5.76%; under `Cn1cc(C2(C)CN(Cc3ccc(N4CCCC4)nc3)CCO2)cn1` (configuration not stated), 8.32%. Under `Cn1c(NC(=O)CNC(=O)C2CCCC2)nc2cc(Cl)ccc21` stands -4.53%.

Take `COCCN(CCC#N)S(=O)(=O)c1cc(F)ccc1F`: the cytotoxicity at 10 µM is -9.91%.

In the case of `CN(CC(=O)N1CCCC1c1noc(C2CC2)n1)S(C)(=O)=O` (configuration not stated), the cytotoxicity at 10 µM is -8.2%. Under `O=C(Cn1cccn1)NCC(c1cccs1)N1CCCC1` (configuration not stated) stands 11.9%. Next, `NC(=O)NC(=O)CCN1CCCC1c1cccc2c1OCCO2` (configuration not stated): -5.35%. `Cc1cnn(CC(C)NCc2nc(-c3ccoc3)no2)c1` (configuration not stated): the cytotoxicity at 10 µM worked out at 23.3%. Next, `Cc1nc(-c2ccsc2)ccc1C(=O)N(C)CC1CC1`: 2.83%; `CCOC(C)c1noc(CN2CCN(CC3CCCC3)CC2)n1` (configuration not stated): -13.2%; `CC(NC(=O)c1sccc1C1CC1)c1ccc2c(c1)CC(=O)N2` (configuration not stated): 1.66%.

Consider `Cc1cc(C)c(CNC(=O)NC2CCOCC2)c(=O)[nH]1`, for which the cytotoxicity at 10 µM was -7.05%. Next, `O=C(CC1CCCO1)Nc1ccn(Cc2cccc3cccnc23)n1` (configuration not stated): 2.17%; `CCC(C)(C)NC(=O)Nc1nnc(-c2ccccn2)s1`: 6.39%; `N#CCCN(c1ccc(F)cc1)S(=O)(=O)CC1CCCCO1` (configuration not stated): 5.65%. Next, `CSc1nc(C2CC2)nc(C)c1C(=O)NCc1cc(C)on1`: -11.7%; `CCN(Cc1noc(C(C)(C)C)n1)Cc1ccc(C#N)cc1F`: -4.45%. Next, `Cc1noc(C)c1CN(C)Cn1c(=O)n(C)c2ccccc21`: 5.25%; `C1CCC(N2CCCN(c3nc(C4CC4)no3)CC2)C1`: -9.13%. `CC(CCc1ccccc1)CC(=O)NC1CCN(CC(N)=O)CC1` (configuration not stated): the cytotoxicity at 10 µM is 9.04%. Under `CC(Cn1cccn1)NS(=O)(=O)Cc1ccccc1` (configuration not stated) stands 6.8%; under `CC1(C)C[C@H](CCNC(=O)c2ccncc2)c2ccccc2O1`, -5.55%; under `O=C1CCC2(CCOC2)CN1Cc1nc2ccc(Cl)cc2[nH]1` (configuration not stated), 1.9%.

As to `Cc1nn(C)cc1CN(C)c1nccc(-c2cn(C)nc2C)n1`, the cytotoxicity at 10 µM was determined as 20.2%. On to `CN(C(=O)CC1=CCCCC1)C1CCCN(C2Cc3ccccc3C2)C1` (configuration not stated), for which the cytotoxicity at 10 µM is -0.296%. Under `CCOc1ccnc(N2CCN(Cc3ncccc3C)CC2)n1` stands -7.32%; under `CCCc1ccc(CN2CCN(C(=O)NCC)[C@H]3CS(=O)(=O)C[C@H]32)o1`, 2.71%; under `COc1ccc(F)cc1NC(=O)NCC1(CN2CCOCC2)CC1`, 3.18%. Under `COCCC1(C(=O)O)CCCN(CCOCc2ccccc2)C1` (configuration not stated) stands -12.3%; under `CC(C)[C@@H]1CN(CC(=O)NCc2ccco2)C[C@H]1NS(=O)(=O)N(C)C`, 6.11%.

Consider `CC(C)[C@H]1CN(Cc2ccccn2)C[C@@H]1NC(=O)CCS(C)(=O)=O`, for which the cytotoxicity at 10 µM is -7.04%.

Take `CSCCCN1CCn2nc(CNC(=O)N(C)C)cc2C1`: the cytotoxicity at 10 µM was -2.66%. Turning to `Cc1ccccc1Oc1ncccc1CNC1CCC1`, the cytotoxicity at 10 µM was -1.27%. Under `CC(c1ccncn1)N(C)Cc1cc(O)c2cc(F)ccc2n1` (configuration not stated) stands -2%; under `N#CC1CCN(C(=O)CN2CC(c3ccccc3)CC2=O)CC1` (configuration not stated), -0.745%; under `Cc1cc2nc(C(C)C)cc(NCC(c3ccccn3)N(C)C)n2n1` (configuration not stated), -1.63%. Under `Cc1ncccc1OC1(C(=O)NCCC2CCCN2C)CCNCC1` (configuration not stated) stands 2.18%; under `O=C(COCC(F)(F)C(F)F)N1CCC2(CCCN(CC3CC3)C2=O)C1` (configuration not stated), 4.46%; under `CC(CN1CCOCC1)NCc1nncn1C1CCCCC1` (configuration not stated), 1.52%. Under `O=C(CN1CCCCC1)Nc1ncc(Br)cc1Br` stands -9.58%; under `CN(c1ccncn1)C1CC2(CCN(C(=O)c3ccsc3)C2)C1` (configuration not stated), 4.02%; under `CCn1cnnc1CNC(=O)N1CCN(c2nccs2)CC1`, -2.72%. As for `CSCC(=O)N1CCCC(c2cc(C)[nH]n2)C1` (configuration not stated), the cytotoxicity at 10 µM was -11.3%. Regarding `Cc1cnn(C2CCCN(C(=O)c3ccccc3-n3cnnn3)C2)c1` (configuration not stated), the cytotoxicity at 10 µM was -6.92%. Under `Cc1cc(C)c(CNC(=O)N2CCCC2c2cccc(F)c2)c(=O)[nH]1` (configuration not stated) stands 5.22%; under `CCOc1cccc2c1OCC(C(=O)NS(=O)(=O)c1ccc(Cl)s1)=C2`, -3.21%. Take `Cc1nc(C)n(CC2CCCCN2c2ncnc3ccsc23)n1` (configuration not stated): the cytotoxicity at 10 µM is -2.04%. Under `COC(=O)c1cccn1C1CCN(C(=O)c2cn[nH]c2C)CC1` stands -7.64%; under `CCOc1nnc(CN2CCC(N(C)Cc3noc(C)n3)C2)s1` (configuration not stated), -7.3%; under `Cc1cc(C)c(CNC(=O)NCC(O)c2cccc(F)c2)c(=O)[nH]1` (configuration not stated), -4.37%. Next, `CCOc1cc(C(=O)N2CCCC(n3cncn3)C2)ccc1C` (configuration not stated): -4.35%. Under `O=C(NCCOc1ccc2c(c1)CCC2)N1CCS(=O)(=O)CC1` stands -1.71%; under `c1cnnc(N2CCCC2CNCc2nc(-c3ccsc3)no2)c1` (configuration not stated), -7.7%. On to `COc1cccc(COCC(=O)N2CCCC(N3CCCC3)CC2)c1` (configuration not stated), for which the cytotoxicity at 10 µM was -4.82%. Under `Cc1nn(C)c(N2CCOCC2)c1CNC1CCN(C(C)(C)C)CC1` stands -3.66%.

Regarding `Cn1c(NCC(O)c2ccc(F)cc2F)c(C#N)c(=O)n(C)c1=O` (configuration not stated), the cytotoxicity at 10 µM is -10.9%. Next, `CC1=NN(c2ccc(C(=O)N3CCCC(n4ccnc4)C3)cc2)CC1` (configuration not stated): -15.6%; `COc1ncccc1CNc1cc(N2CCCC2CO)ncn1` (configuration not stated): -12.6%; `c1ncn(CC2CN(Cc3noc(C4CC4)n3)CCO2)n1` (configuration not stated): 1.59%.

For the molecule `CC(C)Oc1ncccc1CNC(=O)c1cc[nH]n1`, the cytotoxicity at 10 µM is -9.12%. Under `Cc1nc(C)n(C2CCCN(C(=O)c3ccc(N(C)C)nn3)C2)n1` (configuration not stated) stands 0.722%.

For `CC(C)N1CCC2(CC1)C(=O)N(c1cccnc1)c1ccc(F)cc12`, the cytotoxicity at 10 µM was 12.4%. Next, `Cc1cc(C[C@@H]2COC[C@H]2NCc2ccc(C(C)C)cc2)on1`: -30.4%; `CC(C)NC(=O)N1CCC2(C1)CN(c1ccsc1)C(=O)CN2C` (configuration not stated): 1.18%; `COc1c(CNCc2nnc3n2CCCCC3)c(C(C)C)nn1C`: 11.5%.

For `CN(C)c1nc(N2CCCC2)nc2c1CCN(C(=O)c1ccco1)CC2`, the cytotoxicity at 10 µM came out at 14.4%. Next, `O=C1C[C@H]2[C@H](CCN2Cc2ccccn2)N1CC1CC1`: 5.8%; `COc1ccc(CN2C[C@@H]3OCCN(CC4CCCO4)[C@@H]3C2)cc1` (some centres not stated): -0.851%. Next, `Cc1cccc(C(=O)N2C[C@@H](OCc3cccnc3)[C@H]3OCCC[C@@H]32)n1`: -1.75%; `OCCN1CCC2(CCc3cc(-c4ccoc4)ccc32)CC1`: -0.582%. Next, `CN(C)C(=O)NCc1ncn2c1CN(Cc1ccco1)CCC2`: 8.22%. Consider `CN(C)C(=O)N1C[C@H]2CC[C@@H](C1)N(Cc1nnc(C3CC3)o1)C2`, for which the cytotoxicity at 10 µM came to 0.266%.

On to `CSc1ccccc1CN1C[C@H]2CC[C@@H](C1)N(CC1CC1)C2=O`, for which the cytotoxicity at 10 µM is -4.81%.
